Assay results pooled from the literature.
Compare with care: the assays were run in different laboratories.
EIF2AK4 S808G C-terminal kinase domain: eIF-2-alpha kinase GCN2, C-terminal kinase domain (EIF2AK4, Homo sapiens, UniProt Q9P2K8, S808G)
EIF2AK4 S808G: eIF-2-alpha kinase GCN2 (EIF2AK4, Homo sapiens, UniProt Q9P2K8, S808G)

SMILES	target	test	conditions	remaining binding [%]
O=C(c1ccc(Nc2nccc(-c3cc4ccccc4s3)n2)cc1)N1CCC(N2CCCC2)CC1	EIF2AK4 S808G C-terminal kinase domain	binding, competition with immobilised ligand	1 µM	5.2
O=S(=O)(NC1CCC(c2cc(F)ccc2F)(S(=O)(=O)c2ccc(Cl)cc2)CC1)C(F)(F)F (centres unmarked)	EIF2AK4 S808G C-terminal kinase domain	cell-free assay, competition with immobilised ligand	1 µM	100
CNC(=O)[C@@H]1CC[C@@H](n2c(-c3ccc4cnccc4c3)nc3ccc(C(=O)NCc4cccc(C(N)=O)c4)cc32)C1	EIF2AK4 S808G C-terminal kinase domain	binding, competition with immobilised ligand	1 µM	82
CCC(=N\O)/C(C)=C/c1ccc(F)cc1	EIF2AK4 S808G C-terminal kinase domain	cell-free assay, competition with immobilised ligand	1 µM	70
CN(CCCC(F)(F)F)c1nccc(-c2cnn3ncccc23)n1	EIF2AK4 S808G	binding	1 µM	99
COc1cnc(Nc2cccc(S(N)(=O)=O)c2)nc1N1CCN(c2ccccc2)CC1	EIF2AK4 S808G C-terminal kinase domain	binding, competition with immobilised ligand	1 µM	95
c1cncc(-c2cccc(Nc3nccc(NC4CCCCC4)n3)c2)c1	EIF2AK4 S808G C-terminal kinase domain	binding, competition with immobilised ligand	10 µM	100
O=C(NCCCN1CCOCC1)c1ccc(Nc2ncc(Cl)c(-c3ccc(Cl)s3)n2)cc1	EIF2AK4 S808G C-terminal kinase domain	binding, competition with immobilised ligand	1 µM	0.35
C[C@H](NC(=O)c1cnc2n1[C@](C)(Cc1ccc(C#N)cc1)C(=O)N2c1cc(Cl)c(F)c(Cl)c1)C(=O)NC1(c2ccccn2)CC1	EIF2AK4 S808G C-terminal kinase domain	cell-free assay, competition with immobilised ligand	1 µM	100
C[C@@H](c1ccc(-n2cnc3c(N)ncnc32)cc1)N1CCc2nn(C)c(Cc3ccccc3)c2C1=O	EIF2AK4 S808G C-terminal kinase domain	binding, competition with immobilised ligand	0.1 µM	98
F[C@@H]1CCN(c2nccc(-c3cnn4ncccc34)n2)C1	EIF2AK4 S808G	binding	1 µM	63
CC(=O)N1CCC(c2ccc(C(=O)NC3=NCCN3)cc2C(F)(F)F)CC1	EIF2AK4 S808G C-terminal kinase domain	cell-free assay, competition with immobilised ligand	1 µM	52
O=C(NCC1CCOCC1)c1n[nH]cc1NC(=O)c1c(F)cccc1F	EIF2AK4 S808G C-terminal kinase domain	binding, competition with immobilised ligand	1 µM	100
CN(C)c1nccc(-c2cnc3ncccn23)n1	EIF2AK4 S808G	binding	1 µM	99
O=C(O)[C@H]1[C@H](Cn2nnc3ccccc3c2=O)CC[C@@H]1C(=O)c1ccc(OCCC2CCOCC2)cc1	EIF2AK4 S808G C-terminal kinase domain	cell-free assay, competition with immobilised ligand	1 µM	55
CN(C)c1ncc(F)c(-c2cnn3ncccc23)n1	EIF2AK4 S808G	binding	1 µM	100
CN1CCN(c2ccc(Nc3nccc(-c4cccc([N+](=O)[O-])c4)n3)cc2C(F)(F)F)CC1	EIF2AK4 S808G	binding	10 µM	0.2
c1cnn2ncc(-c3ccnc(N4CCC45COC5)n3)c2c1	EIF2AK4 S808G	binding	1 µM	100
C=CC(=O)N1CCC(C(=O)NCC(=O)N2CCN(c3nc(-c4cnc(N)nc4C(F)F)nc(N4CCOCC4)n3)CC2)CC1	EIF2AK4 S808G C-terminal kinase domain	binding, competition with immobilised ligand	1 µM	100
C[C@H]1CCN(c2nccc(-c3cnn4ncccc34)n2)C1	EIF2AK4 S808G	binding	1 µM	100
Cc1cnc(Nc2ccc(C(=O)N3CCC(N4CCCC4)CC3)cc2)nc1-c1cc2ccccc2s1	EIF2AK4 S808G C-terminal kinase domain	binding, competition with immobilised ligand	1 µM	0
CCCOc1ccc([C@@H]2[C@@H](C(=O)O)[C@H](c3ccc4c(c3)OCO4)CN2CC(=O)Nc2c(CC)cccc2CC)cc1	EIF2AK4 S808G C-terminal kinase domain	cell-free assay, competition with immobilised ligand	1 µM	100
N[C@H]1CCN(c2nccc(-c3cnn4ncccc34)n2)C1	EIF2AK4 S808G	binding	1 µM	100
